According to ChEMBL document CHEMBL4373647, “Design, synthesis, and antimicrobial evaluation of 1,4-dihydroindeno[1,2-c]pyrazole tethered carbohydrazide hybrids: exploring their in silico ADMET, ergosterol inhibition and ROS inducing potential” (Medchemcomm, 2019):
In brackets after ≈: the same amount, converted by molar mass. Activity calls are given as the source filed them. The rule behind the calls is not given here.

Legend:
Assay type in all cases: functional
Staphylococcus aureus [1] = assay: Ratio of MBC to MIC against Staphylococcus aureus MTCC 96
Micrococcus luteus [2] = assay: Ratio of MBC to MIC against Micrococcus luteus MTCC 2470
Micrococcus luteus [3] = assay: Antibacterial activity against Micrococcus luteus MTCC 2470 assessed as inhibition of bacterial growth incubated for 24 hrs by agar well diffusion method; conditions: MTCC 2470, 24 h
Procedure, shortened: (§1)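 Strains from MTCC; inoculum at 0.5 McFarland spread on Mueller-Hinton agar; 6 mm wells loaded with compound over 125–0.97 µg/mL; ciprofloxacin positive control (same range), DMSO negative control. Plates held 24 h at 37 °C; MIC taken as lowest concentration giving a clear inhibition zone. Triplicate runs, mean MIC reported.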

Staphylococcus aureus [4] = assay: Antibacterial activity against Staphylococcus aureus MTCC 96 assessed as inhibition of bacterial growth incubated for 24 hrs by agar well diffusion method; conditions: MTCC 96, 24 h; procedure, shortened: as §1
Bacillus subtilis = assay: Antibacterial activity against Bacillus subtilis MTCC 121 assessed as inhibition of bacterial growth incubated for 24 hrs by agar well diffusion method; conditions: MTCC 121, 24 h; procedure, shortened: as §1
Escherichia coli [5] = assay: Antibacterial activity against Escherichia coli MTCC 739 assessed as inhibition of bacterial growth incubated for 24 hrs by agar well diffusion method; conditions: MTCC 739, 24 h; procedure, shortened: as §1
Pseudomonas aeruginosa [6] = assay: Antibacterial activity against Pseudomonas aeruginosa MTCC 2453 assessed as inhibition of bacterial growth incubated for 24 hrs by agar well diffusion method; conditions: MTCC 2453, 24 h; procedure, shortened: as §1
Raoultella planticola [7] = assay: Antibacterial activity against Klebsiella planticola MTCC 530 assessed as inhibition of bacterial growth incubated for 24 hrs by agar well diffusion method; conditions: MTCC 530, 24 h; procedure, shortened: as §1
Candida albicans [8] = assay: Antifungal activity against Candida albicans MTCC 3017 assessed as inhibition of fungal growth incubated for 24 hrs by agar well diffusion method; conditions: MTCC 3017, 24 h
Procedure, shortened: (§2)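 Candida strains from MTCC, pre-cultured and spread on Mueller Hinton agar. Wells received compound dissolved in 10% DMSO, 125–0.97 µg/mL; miconazole standard over the same range, DMSO negative control. After 24 h at 37 °C, MIC was read as the lowest concentration giving an inhibition zone. Duplicate experiments, means given.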

Candida albicans [9] = assay: Antifungal activity against Candida albicans MTCC 227 assessed as inhibition of fungal growth incubated for 24 hrs by agar well diffusion method; conditions: MTCC 227, 24 h; procedure, shortened: as §2
Candida albicans [10] = assay: Antifungal activity against Candida albicans MTCC 3018 assessed as inhibition of fungal growth incubated for 24 hrs by agar well diffusion method; conditions: MTCC 3018, 24 h; procedure, shortened: as §2
Candida albicans [11] = assay: Antifungal activity against Candida albicans MTCC 4748 assessed as inhibition of fungal growth incubated for 24 hrs by agar well diffusion method; conditions: MTCC 4748, 24 h; procedure, shortened: as §2
Candida albicans [12] = assay: Antifungal activity against Candida albicans MTCC 7315 assessed as inhibition of fungal growth incubated for 24 hrs by agar well diffusion method; conditions: MTCC 7315, 24 h; procedure, shortened: as §2
Nakaseomyces glabratus [13] = assay: Antifungal activity against Candida glabrata MTCC 3019 assessed as inhibition of fungal growth incubated for 24 hrs by agar well diffusion method; conditions: MTCC 3019, 24 h; procedure, shortened: as §2
Micrococcus luteus [14] = assay: Bactericidal activity against Micrococcus luteus MTCC 2470 assessed as bacterial killing incubated for 24 hrs; conditions: MTCC 2470, 24 h
Procedure, shortened: (§3)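 Broth tube assay: compound at 0–125 µg/mL in Mueller Hinton broth, overnight culture added to 0.5 McFarland (1.5 × 10^8 cfu/mL), held 24 h at 37 °C. 10 µL from each tube plated on Mueller Hinton agar. MBC is the lowest concentration that kills the strain. Duplicates, means reported.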

Staphylococcus aureus [15] = assay: Bactericidal activity against Staphylococcus aureus MTCC 96 assessed as bacterial killing incubated for 24 hrs; conditions: MTCC 96, 24 h; procedure, shortened: as §3
Staphylococcus aureus [16] = assay: Bactericidal activity against Staphylococcus aureus MLS-16 MTCC 2940 assessed as bacterial killing incubated for 24 hrs; conditions: MLS-16 MTCC 2940, 24 h; procedure, shortened: as §3
Escherichia coli [17] = assay: Bactericidal activity against Escherichia coli MTCC 739 assessed as bacterial killing incubated for 24 hrs; conditions: MTCC 739, 24 h; procedure, shortened: as §3
Pseudomonas aeruginosa [18] = assay: Bactericidal activity against Pseudomonas aeruginosa MTCC 2453 assessed as bacterial killing incubated for 24 hrs; conditions: MTCC 2453, 24 h; procedure, shortened: as §3
Raoultella planticola [19] = assay: Bactericidal activity against Klebsiella planticola MTCC 530 assessed as bacterial killing incubated for 24 hrs; conditions: MTCC 530, 24 h; procedure, shortened: as §3
Pichia kudriavzevii [20] = assay: Antifungal activity against Candida krusei MTCC 3020 assessed as inhibition of fungal growth incubated for 24 hrs by agar well diffusion method; conditions: MTCC 3020, 24 h; procedure, shortened: as §2
Candida albicans [21] = assay: Fungicidal activity against Candida albicans MTCC 183 assessed as fungal killing incubated for 24 hrs
Procedure, shortened: (§4)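 Compound at 125–0.97 µg/mL in Mueller Hinton broth in microcentrifuge tubes, each Candida strain added, held 24 h at 37 °C. 10 µL of the treated suspension plated on Mueller Hinton agar and incubated a further 24 h at 37 °C. MFC is the lowest concentration that kills the strain. Duplicates, means reported.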

Candida albicans [22] = assay: Fungicidal activity against Candida albicans MTCC 227 assessed as fungal killing incubated for 24 hrs; conditions: MTCC 227, 24 h; procedure, shortened: as §4
Candida albicans [23] = assay: Fungicidal activity against Candida albicans MTCC 3018 assessed as fungal killing incubated for 24 hrs; conditions: MTCC 3018, 24 h; procedure, shortened: as §4
Candida albicans [24] = assay: Fungicidal activity against Candida albicans MTCC 4748 assessed as fungal killing incubated for 24 hrs; conditions: MTCC 4748, 24 h; procedure, shortened: as §4
Candida albicans [25] = assay: Fungicidal activity against Candida albicans MTCC 7315 assessed as fungal killing incubated for 24 hrs; conditions: MTCC 7315, 24 h; procedure, shortened: as §4
Candida parapsilosis [26] = assay: Fungicidal activity against Candida parapsilosis MTCC 1744 assessed as fungal killing incubated for 24 hrs; conditions: Lodderomyces parapsilosis, MTCC 1744, 24 h; procedure, shortened: as §4
Nakaseomyces glabratus [27] = assay: Fungicidal activity against Candida glabrata MTCC 3019 assessed as fungal killing incubated for 24 hrs; conditions: MTCC 3019, 24 h; procedure, shortened: as §4
Pichia sporocuriosa [28] = assay: Fungicidal activity against Issatchenkia hanoiensis MTCC 4755 assessed as fungal killing incubated for 24 hrs; conditions: MTCC 4755, 24 h; procedure, shortened: as §4
Candida albicans [29] = assay: Ratio of MFC to MIC against Candida albicans MTCC 227
Procedure, shortened: (§5)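 MIC by agar well diffusion: Candida lawns on Mueller-Hinton agar, wells loaded with compound in 10% DMSO (125–0.97 µg/mL), 24 h at 37 °C, lowest concentration giving an inhibition zone. MFC: compound in Mueller-Hinton broth (125–0.97 µg/mL) with yeast, 24 h at 37 °C, 10 µL plated on agar, lowest killing concentration after 24 h. Ratio is MFC/MIC.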

Candida albicans [30] = assay: Ratio of MFC to MIC against Candida albicans MTCC 1637
Candida albicans [31] = assay: Ratio of MFC to MIC against Candida albicans MTCC 4748; procedure, shortened: as §5
Candida albicans [32] = assay: Ratio of MFC to MIC against Candida albicans MTCC 7315; procedure, shortened: as §5
Candida parapsilosis [33] = assay: Ratio of MFC to MIC against Candida parapsilosis MTCC 1744; procedure, shortened: as §5
Pichia kudriavzevii [34] = assay: Ratio of MFC to MIC against Candida krusei MTCC 3020; procedure, shortened: as §5
Pichia sporocuriosa [35] = assay: Ratio of MFC to MIC against Issatchenkia hanoiensis MTCC 4755; procedure, shortened: as §5
Escherichia coli [36] = assay: Ratio of MBC to MIC for Escherichia coli MTCC 739
Pseudomonas aeruginosa [37] = assay: Ratio of MBC to MIC for Pseudomonas aeruginosa MTCC 2453
Raoultella planticola [38] = assay: Ratio of MBC to MIC for Klebsiella planticola MTCC 530

| SMILES | Ratio (Staphylococcus aureus [1]) | Ratio (Micrococcus luteus [2]) | MIC (Micrococcus luteus [3]) [µg/mL] | MIC (Staphylococcus aureus [4]) [µg/mL] | MIC (Bacillus subtilis) [µg/mL] | MIC (Escherichia coli [5]) [µg/mL] | MIC (Pseudomonas aeruginosa [6]) [µg/mL] | MIC (Raoultella planticola [7]) [µg/mL] | MIC (Candida albicans [8]) [µg/mL] | MIC (Candida albicans [9]) [µg/mL] | MIC (Candida albicans [10]) [µg/mL] | MIC (Candida albicans [11]) [µg/mL] | MIC (Candida albicans [12]) [µg/mL] | MIC (Nakaseomyces glabratus [13]) [µg/mL] | MBC (Micrococcus luteus [14]) [µg/mL] | MBC (Staphylococcus aureus [15]) [µg/mL] | MBC (Staphylococcus aureus [16]) [µg/mL] | MBC (Escherichia coli [17]) [µg/mL] | MBC (Pseudomonas aeruginosa [18]) [µg/mL] | MBC (Raoultella planticola [19]) [µg/mL] | also measured |
| --- | --- | --- | --- | --- | --- | --- | --- | --- | --- | --- | --- | --- | --- | --- | --- | --- | --- | --- | --- | --- | --- |
| COc1ccc2c(c1)Cc1c(C(=O)N/N=C/c3c(F)cc(F)cc3F)n[nH]c1-2 | 2 | 2 | 7.8 (≈ 20.2 µM) | 3.9 (≈ 10.1 µM) | 7.8 (≈ 20.2 µM) | 3.9 (≈ 10.1 µM) | 7.8 (≈ 20.2 µM) | 7.8 (≈ 20.2 µM) | 3.9 (≈ 10.1 µM) | 7.8 (≈ 20.2 µM) | 7.8 (≈ 20.2 µM) | 15.6 (≈ 40.4 µM) | 15.6 (≈ 40.4 µM) | 15.6 (≈ 40.4 µM) | 15.6 (≈ 40.4 µM) | 7.8 (≈ 20.2 µM) | 7.8 (≈ 20.2 µM) | 7.8 (≈ 20.2 µM) | 15.6 (≈ 40.4 µM) | 15.6 (≈ 40.4 µM) | MIC (Pichia kudriavzevii [20]): 15.6 µg/mL (≈ 40.4 µM); MFC (Candida albicans [21]): inactive; MFC (Candida albicans [22]): 15.6 µg/mL (≈ 40.4 µM); MFC (Candida albicans [23]): 15.6 µg/mL (≈ 40.4 µM); MFC (Candida albicans [24]): 31.2 µg/mL (≈ 80.8 µM); MFC (Candida albicans [25]): 31.2 µg/mL (≈ 80.8 µM); MFC (Candida parapsilosis [26]): 31.2 µg/mL (≈ 80.8 µM); MFC (Nakaseomyces glabratus [27]): 31.2 µg/mL (≈ 80.8 µM); MFC (Pichia sporocuriosa [28]): 31.2 µg/mL (≈ 80.8 µM); Ratio (Candida albicans [29]): 2; Ratio (Candida albicans [30]): 2; Ratio (Candida albicans [31]): 2; Ratio (Candida albicans [32]): 2; Ratio (Candida parapsilosis [33]): 2; Ratio (Pichia kudriavzevii [34]): 2; Ratio (Pichia sporocuriosa [35]): 2; Ratio (Escherichia coli [36]): 2; Ratio (Pseudomonas aeruginosa [37]): 2; Ratio (Raoultella planticola [38]): 2 |
| O=C(N/N=C/c1ccc(O)cc1)c1n[nH]c2c1Cc1ccccc1-2 | 2 | 2 | 7.8 (≈ 24.5 µM) | 3.9 (≈ 12.3 µM) | 7.8 (≈ 24.5 µM) | 3.9 (≈ 12.3 µM) | 7.8 (≈ 24.5 µM) | 7.8 (≈ 24.5 µM) | 7.8 (≈ 24.5 µM) | 7.8 (≈ 24.5 µM) | 7.8 (≈ 24.5 µM) | > 31.2 | 15.6 (≈ 49 µM) | > 31.2 | 15.6 (≈ 49 µM) | 7.8 (≈ 24.5 µM) | 7.8 (≈ 24.5 µM) | 7.8 (≈ 24.5 µM) | 15.6 (≈ 49 µM) | 15.6 (≈ 49 µM) | MIC (Pichia kudriavzevii [20]): 15.6 µg/mL (≈ 49 µM); MFC (Candida albicans [21]): inactive; MFC (Candida albicans [22]): 15.6 µg/mL (≈ 49 µM); MFC (Candida albicans [23]): 15.6 µg/mL (≈ 49 µM); MFC (Candida albicans [24]): > 62.5 µg/mL; MFC (Candida albicans [25]): 31.2 µg/mL (≈ 98 µM); MFC (Candida parapsilosis [26]): 31.2 µg/mL (≈ 98 µM); MFC (Nakaseomyces glabratus [27]): > 62.5 µg/mL; MFC (Pichia sporocuriosa [28]): 62.4 µg/mL (≈ 196 µM); Ratio (Candida albicans [29]): 2; Ratio (Candida albicans [30]): 2; Ratio (Candida albicans [31]): 2; Ratio (Candida albicans [32]): 2; Ratio (Candida parapsilosis [33]): 2; Ratio (Pichia kudriavzevii [34]): 2; Ratio (Pichia sporocuriosa [35]): 2; Ratio (Escherichia coli [36]): 2; Ratio (Pseudomonas aeruginosa [37]): 2; Ratio (Raoultella planticola [38]): 2 |
